What all share (conditions): Bos taurus
Compound in data set [1]: O=C(NC(=S)Nc1ccc(S(=O)(=O)Nc2ncccn2)cc1)c1ccc(Cl)cc1
The data set can be described thus: Mixed-type inhibition of calf intestinal alkaline phosphatase assessed as substrate Vmax at 0.015 uM using varying levels of p-NPP as substrate measured every minute for 10 mins by Lineweaver-Burk plot analysis (reference value: 1.2 10^-5deltaA/s). In short, it runs like this: (§1)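 Same CIALP buffer and enzyme system with inhibitor at 0.0, 0.015 and 0.3 µM and p-NPP at 10, 5, 2.5, 1.25 and 0.625 mM. Initial velocities were read every minute over the first 10 min after enzyme addition. Inhibition type came from Lineweaver-Burk plots of 1/V vs 1/[S]. Ki came from secondary plots of slope vs inhibitor concentration, Ki′ from intercept vs concentration.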

Compound in data set [2]: O=C(NC(=S)Nc1ccc(S(=O)(=O)Nc2ncccn2)cc1)c1ccc(Cl)cc1
As to the kind of experiment: Mixed-type inhibition of calf intestinal alkaline phosphatase assessed as substrate Vmax at 0.3 uM using varying levels of p-NPP as substrate measured every minute for 10 mins by Lineweaver-Burk plot analysis (reference value: 1.2 10^-5deltaA/s). The gist of the method: as §1

Compound in data set [3]: O=C(NC(=S)Nc1ccc(S(=O)(=O)Nc2ncccn2)cc1)c1ccc(Cl)cc1
The data set can be described thus: Mixed-type inhibition of calf intestinal alkaline phosphatase assessed as substrate Km at 0.015 uM using varying levels of p-NPP as substrate by Lineweaver-Burk plot analysis (reference value: 0.833 mM). The gist of the method:
as §1

Compound in data set [4]: O=C(NC(=S)Nc1ccc(S(=O)(=O)Nc2ncccn2)cc1)c1ccc(Cl)cc1
As to the kind of experiment: Mixed-type inhibition of calf intestinal alkaline phosphatase assessed as substrate Km at 0.3 uM using varying levels of p-NPP as substrate by Lineweaver-Burk plot analysis (reference value: 0.833 mM). The gist of the method:
as §1

B1: Intestinal-type alkaline phosphatase (Bos taurus), P19111 (protein)
chain: MQGACVLLLLGLHLQLSLGLVPVEEEDPAFWNRQAAQALDVAKKLQPIQTAAKNVILFLGDGMGVPTVTATRILKGQMNGKLGPETPLAMDQFPYVALSKTYNVDRQVPDSAGTATAYLCGVKGNYRTIGVSAAARYNQCKTTRGNEVTSVMNRAKKAGKSVGVVTTTRVQHASPAGAYAHTVNRNWYSDADLPADAQMNGCQDIAAQLVNNMDIDVILGGGRKYMFPVGTPDPEYPDDASVNGVRKRKQNLVQAWQAKHQGAQYVWNRTALLQAADDSSVTHLMGLFEPADMKYNVQQDHTKDPTLQEMTEVALRVVSRNPRGFYLFVEGGRIDHGHHDDKAYMALTEAGMFDNAIAKANELTSELDTLILVTADHSHVFSFGGYTLRGTSIFGLAPSKALDSKSYTSILYGNGPGYALGGGSRPDVNDSTSEDPSYQQQAAVPQASETHGGEDVAVFARGPQAHLVHGVEEETFVAHIMAFAGCVEPYTDCNLPAPTTATSIPDAAHLAASPPPLALLAGAMLLLLAPTLY
Usually Km stands for the substrate concentration at which the rate is half of its maximum. Regarding B1, the Vmax (10'-6deltaA/s) in data set [1] is 8. In data set [2], the Vmax (10'-5deltaA/s) is 4.9. Further, the Km in data set [3] was 1330 µM; in data set [4], 2000 µM.

(Values after ChEMBL document CHEMBL4118259, “Synthesis of sulfadiazinyl acyl/aryl thiourea derivatives as calf intestinal alkaline phosphatase inhibitors, pharmacokinetic properties, lead optimization, Lineweaver-Burk plot evaluation and binding analysis” (Bioorg Med Chem, 2018).)
